Bioassay records deposited in PubChem BioAssay by Broad Institute.
ERAP1 inh = blocks human ERAP1 aminopeptidase activity; AID 652197; recombinant ERAP1, Leu-AMC fluorescence, 60 min; inhibition, % at 10.7 µM; hit rate 0.15% among 340,000; Q9NZ08;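 active means mean replicate inhibition of at least 30%, or all replicates individually reaching that 30% level; inactive means mean below 30% and not every replicate reaching it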;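 further: 0% = neutral control wells and 100% = L-leucinethiol positive control wells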
Target sequence (Q9NZ08 whole entry, looked up): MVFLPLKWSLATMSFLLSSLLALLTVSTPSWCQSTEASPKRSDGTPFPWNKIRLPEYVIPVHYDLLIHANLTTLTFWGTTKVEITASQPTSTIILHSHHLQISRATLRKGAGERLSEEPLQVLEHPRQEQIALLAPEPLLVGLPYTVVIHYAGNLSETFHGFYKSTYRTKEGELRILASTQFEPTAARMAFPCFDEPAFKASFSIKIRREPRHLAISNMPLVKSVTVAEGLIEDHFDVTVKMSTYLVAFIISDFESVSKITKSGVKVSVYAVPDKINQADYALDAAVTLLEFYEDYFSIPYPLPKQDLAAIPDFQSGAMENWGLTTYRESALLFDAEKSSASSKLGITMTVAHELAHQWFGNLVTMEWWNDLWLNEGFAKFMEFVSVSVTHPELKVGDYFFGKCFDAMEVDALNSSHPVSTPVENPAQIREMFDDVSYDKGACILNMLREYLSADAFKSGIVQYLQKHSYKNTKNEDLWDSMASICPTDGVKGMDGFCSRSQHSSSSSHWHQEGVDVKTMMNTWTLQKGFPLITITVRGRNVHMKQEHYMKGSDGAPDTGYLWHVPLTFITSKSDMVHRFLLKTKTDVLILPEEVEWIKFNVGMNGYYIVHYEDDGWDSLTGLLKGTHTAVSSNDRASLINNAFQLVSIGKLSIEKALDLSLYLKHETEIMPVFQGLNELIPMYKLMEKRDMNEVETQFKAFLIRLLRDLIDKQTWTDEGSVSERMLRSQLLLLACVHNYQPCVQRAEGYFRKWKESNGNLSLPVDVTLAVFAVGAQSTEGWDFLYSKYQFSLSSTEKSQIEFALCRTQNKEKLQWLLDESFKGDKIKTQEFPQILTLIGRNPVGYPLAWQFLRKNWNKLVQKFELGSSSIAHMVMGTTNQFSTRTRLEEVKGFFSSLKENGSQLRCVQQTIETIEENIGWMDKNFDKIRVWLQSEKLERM
E-selectin induc = induces E-selectin expression in human endothelial cells; HUVEC E-selectin immunofluorescence imaging; normalized: neutral wells 0, TNF-alpha wells 100; activation, % at 7.58 µM; hit rate 0.37% among 260,000; AID 686992;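 active means mean E-selectin-positive cell signal at least 10% of the positive control, reached in at least 60% of replicates, without over 20% cell loss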
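Assay system: HUVEC, human umbilical vein endothelial cells / Amount: 3,000 HUVEC/well / Controls: TNF-alpha positive control, DMSO neutral control / Compound dosing: single concentration / Medium: EGM-2 over gelatin coat / Evaluation: percent E-selectin-positive cells / Signal: immunofluorescence imaging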
S100A4 MyoIIA = inhibitors of human S100A4 binding to myosin IIA peptide; P26447; S100A4/TAMRA-MyoIIA peptide fluorescence polarization; inhibition, % at 10.7 µM; hit rate 0.14% among 360,000; AID 652163;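 active means mean inhibition of at least 70% across replicates, with every replicate also reaching that level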
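incubation = readout 5 min after mixing, signal stable up to 60 min | system = S100A4 monomer protein | buffer or medium = HEPES pH 7.2 with CaCl2, KCl, NaCl, DTT, Triton | benchmarks = neutral control DMSO, positive control TFP | also added = fluorescent myosin IIA peptide, 5 nM | compound dosing = one concentration per compound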
MLL AF4-AF9 inh = blocks AF4 peptide binding to human AF9. AlphaScreen, biotin-AF4 peptide binding to FLAG-AF9. hit rate 0.47% among 350,000. inhibition, % at 10 µM. P42568. AID 651704;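 active means every replicate reaching a set inhibition limit, whatever the replicate mean, cut at about 25% in these data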;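 further: 0% = plate neutral control median and 100% = total signal loss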
SIRT5 inh = inhibitors of human sirtuin-5 desuccinylase; Purified SirT5, succinyl-peptide AMC, trypsin-coupled fluorescence; inhibition, % at 15 µM; hit rate 1.1% among 330,000; AID 652115; in the data active means inhibition above about 15%
rRNA inh HTS = inhibits bacterial ribosomal RNA function over humanized ribosomes. E. coli WT GFP vs humanized-ribosome RFP mutants, fluorescence, 24 h; hits give low values; DMSO median 0, no signal -100. GFP signal change (wild-type ribosome), % (test concentration not listed). hit rate 1.6% among 350,000;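 active means significant combined selectivity score with lowered wild-type GFP, culture density cut under 30%, mutant RFP and density less affected; inactive means any of these conditions unmet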
An asterisk follows results filed as active; x = not tested or not shown; ! = not confirmed by another sample. Rows were chosen to be rich in hits. Some 3.4% of all compounds tested hit in one or more screens of this group.

SMILES	ERAP1 inh	E-selectin induc	S100A4 MyoIIA	MLL AF4-AF9 inh	SIRT5 inh	rRNA inh HTS
Cc1cccc(NC(=O)Cn2nnc(-c3cccs3)n2)c1C	0.7	x	-2.7	x	24.7*	3.3
COc1ccc(CN(C)CC(=O)Nc2cccc3ccccc23)cc1F	0.3	-0.1	-1.8	-0.2	-1.7	-15.3
COc1ccc(S(=O)(=O)Nc2ccc3c(c2)C(=O)N([C@@H](C)CO)C[C@H](C)[C@H](CN(C)S(=O)(=O)c2c(C)noc2C)O3)cc1	-0.6	0.1	0.5	1.0	-5.1	-0.5
CCn1c(Cc2ccccc2)n[nH]c1=S	x	-0.4	1.4	-10.0	30.5*	11.3
COc1ccc2c3c([nH]c2c1)[C@@H](CO)N(C(=O)CN1CCOCC1)CC31CCN(C(=O)NC(C)C)CC1	2.0	-0.5	-7.1	0.2	7.2	3.1
Cc1cccc(Oc2coc3cc(OC(=O)c4cncc(Br)c4)ccc3c2=O)c1	4.4	x	-2.9	-6.4	-1.1	-17.5*
C[C@H](CO)N1C[C@H](C)[C@H](CN(C)Cc2ccncc2)Oc2ccc(NC(=O)CCC(F)(F)F)cc2CC1=O	-1.7	314.2*	-14.7	-1.6	-3.9	1.0
C[C@@H]1CN([C@H](C)CO)S(=O)(=O)c2ccc(C#C[C@@H](C)O)cc2O[C@@H]1CN(C)C(=O)C1CC1	0.3	0.3	120.8*	-7.6	5.4	2.3
O=C(CCN1C(=O)/C(=C\c2ccco2)SC1=S)Nc1ccc(C(=O)O)c(O)c1	0.4	x	-32.0	8.8	56.8*	-4.5
Cc1nc2c(=O)[nH]c(=S)[nH]c2[nH]c1=O	3.1	0.3	-8.9	-8.4	41.4*	15.7
COc1cc(/C=N/Nc2ccccc2)ccc1O	0.3	x	-15.1	5.1	-5.4	-1.7
COc1ccccc1NC(=O)N[C@H]1CC[C@H](CCNC(=O)c2ccc3c(c2)OCO3)O[C@@H]1CO	0.3	0.0	3.2	-1.6	19.3*	-2.9
C=C1C(=O)c2sccc2C(c2ccc(OC)c(OC)c2)C1COC(C)=O (centres undefined)	0.9	-0.3	-1.2	-5.0	-2.0	-25.4*
Cc1ccc(-c2nc(=O)[nH]c3ccccc23)cc1	1.1	x	7.8	6.0	-1.1	3.2
C[C@@H]1CCCCO[C@H](CN(C)Cc2ccccc2)[C@@H](C)CN([C@H](C)CO)C(=O)c2cc(N(C)C)ccc2O1	x	0.2	x	0.7	x	0.5
Cc1ccc(C(=O)N2CCCC2)cc1S(=O)(=O)Nc1cccc(C)c1C	-0.8	-2.3	7.5	-5.2	26.2*	-18.4
COCCCNC(=O)c1ccc(CN2CCc3ccccc3C2)cc1	1.1	-0.4	1.7	0.4	22.9*	15.8
CN(C)CC(=O)N[C@@H]1CC[C@@H](CCNC(=O)Nc2ccc(C(F)(F)F)cc2)O[C@@H]1CO	1.4	0.1	-29.4	7.5	16.8*	-59.0
CNC[C@H]1Oc2ncc(C#Cc3ccccc3F)cc2C(=O)N([C@@H](C)CO)C[C@H]1C	0.1	0.2	-0.4	5.8	-2.2	6.4
C[C@H]1CN([C@@H](C)CO)C(=O)c2ccccc2-c2ccccc2CO[C@H]1CN(C)Cc1ccc(C(=O)O)cc1	1.6	-0.5	11.7	-3.2	1.5	4.8
Cc1ccc(N(CC(O)Cn2nc(C)cc2C)S(=O)(=O)c2ccc3ccccc3c2)cc1 (centres undefined)	1.8	-2.4	-3.3	-53.2	-3.1	-30.5*
C[C@@H]1CN([C@@H](C)CO)C(=O)c2c(c3ccccc3n2C)-c2ccccc2CO[C@@H]1CN(C)Cc1cccc(O)c1	-1.4	-0.1	2.8	9.6	22.7*	-38.8
CCOC(=O)c1c(NC(=O)COC(=O)c2nc(Cl)ccc2Cl)sc2c1CCC2	4.4	137.2*	-3.3	0.9	-0.1	10.2
C[C@@H]1CN([C@@H](C)CO)C(=O)c2c(c3ccccc3n2C)-c2ccccc2CO[C@@H]1CN(C)Cc1cccc2c1OCCCO2	-1.4	-3.4	-28.5	14.4	24.6*	0.0
COc1ccc(OCCN2CCN(S(=O)(=O)c3ccccc3C(F)(F)F)CC2)cc1	2.4	139.2*	-20.6	0.2	-2.4	4.9
SMILES	ERAP1 inh	E-selectin induc	S100A4 MyoIIA	MLL AF4-AF9 inh	SIRT5 inh	rRNA inh HTS
Cc1nnc(C)n1/N=C/c1ccc(C(=O)O)cc1	4.3	x	1.5	x	-4.3	24.5
COC(=O)c1ccc(C)c(NC(=O)c2ccc(CN3CCc4ccccc4C3)cc2)c1	-2.6	0.2	1.2	5.4	2.1	13.6
CCC(=O)N1CCC2(CC1)CN(C(=O)CN1CCOCC1)[C@H](CO)c1c2c2ccc(OC)cc2n1C	-0.8	-0.2	14.1	-0.9	-0.6	2.7
CCCCCC[N+](C)(C)CCSSCC[N+](C)(C)CCCCCC	x	x	-4.8	-7.8	-2.6	4.1
Cc1cc(C(=O)N2CCN(Cc3ccccc3)CC2)ccc1[N+](=O)[O-]	3.8	0.0	0.6	-4.9	-0.6	-4.6
CSc1nsc(SCc2ccc(Cl)cc2)n1	0.0	x	-11.1	-16.8	7.4	-42.7*
Cc1cc(C(=O)Nc2cccc3c2O[C@H](CN(C)C(=O)Nc2cccc4ccccc24)[C@@H](C)CN([C@@H](C)CO)C3=O)n(C)n1	x	0.3	x	x	x	3.1
CCOc1ccc(NS(=O)(=O)c2cc(C(=O)N3CCN(C(C)=O)CC3)ccc2Cl)cc1	-3.2	-0.1	-1.0	0.0	3.7	-2.7
CN(C)CC#Cc1ccc([C@@H]2[C@H](CO)N3CCCCN(S(=O)(=O)c4ccccc4F)C[C@@H]23)cc1	-0.3	-0.5	2.6	6.5	-6.6	0.8
Cc1c(O)nc2ccccn2c1=O	x	71.3*	4.5	1.5	x	17.6
O=C(Nc1ccc2c(c1)OCO2)N[C@H]1CC[C@H](CCNC(=O)C2CCCC2)O[C@H]1CO	-0.4	0.1	-19.7	2.2	1.0	0.5
Cc1ccc(S(=O)(=O)N(C)C[C@H]2OCCCC[C@@H](C)Oc3ccc(NC(=O)CCCN(C)C)cc3C(=O)N([C@@H](C)CO)C[C@H]2C)cc1	-2.7	x	4.9	5.5	-3.2	3.5
COCC(=O)Nc1ccc2c(c1)OC[C@H](C)N(C(=O)Cc1cccnc1)C[C@H](C)[C@@H](OC)CN(C)C2=O	-2.0	-0.3	-2.0	-0.7	-0.1	2.2
O=C1c2ccccc2C(=O)N1CCc1c[nH]c2ccc(O)cc12	-3.4	x	2.2	-0.4	0.5	-17.2
CC1=C(C(=O)OCc2ccccc2)C(c2ccc(Br)cc2)NC(=O)N1CCCCCC(=O)O (centres undefined)	-1.2	0.0	-4.0	-5.7	1.4	-26.1*
COc1ccc(N2CCN(C(=O)Nc3ccccc3Cl)CC2)cc1	2.8	x	-3.3	-1.4	-4.6	-22.9*
C[C@H](CO)N1C[C@H](C)[C@@H](CN(C)Cc2ccncc2)OCCCC[C@H](C)Oc2ccc(NC(=O)Nc3ccc4c(c3)OCO4)cc2C1=O	2.2	-0.1	7.5	-0.2	15.7*	-0.1
